Four compounds from ChEMBL document CHEMBL3774321, “Systematic diversification of benzylidene heterocycles yields novel inhibitor scaffolds selective for Dyrk1A, Clk1 and CK2” (Eur J Med Chem, 2016) can be followed below.

Active and inactive are the calls of the source. No cut-off for these calls is given here.

Data set [1] addresses Casein kinase I isoform delta (Homo sapiens) (UniProt P48730). Nature of the data set: Inhibition of full length recombinant human GST-tagged CSNK1D expressed in baculovirus expression system at 1 uM by lantha screen kinase binding assay relative to control.
Data set [2] concerns the target MAP kinase-interacting serine/threonine-protein kinase 1 (Homo sapiens) (UniProt Q9BUB5). Put plainly: Inhibition of full length recombinant human N-terminal GST-tagged MKNK1 expressed in insect cells at 1 uM by lantha screen kinase binding assay relative to control. The gist of the method: (§1)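 Binding-displacement format: the compound competes with an Alexa Fluor-conjugated tracer for binding to the kinase ATP site, rather than a peptide phosphorylation read-out.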

Data set [3] addresses MAP kinase-interacting serine/threonine-protein kinase 2 (Homo sapiens) (UniProt Q9HBH9). Put plainly: Inhibition of full length recombinant human N-terminal GST-tagged MKNK2 expressed in insect cells at 1 uM by lantha screen kinase binding assay relative to control. The gist of the method: as §1
The target of data set [4] is Serine/threonine-protein kinase D2 (Homo sapiens) (UniProt Q9BZL6). Nature of the data set: Inhibition of full length recombinant human GST-tagged PRKD2 expressed in baculovirus expression system at 1 uM by lantha screen kinase binding assay relative to control.
In data set [5] the target is Tyrosine-protein kinase ABL1 (Homo sapiens) (UniProt P00519). Nature of the data set: Inhibition of recombinant human His-tagged ABL1 expressed in baculovirus expression system at 1 uM by lantha screen kinase binding assay relative to control. Put shortly: as §1
Data set [6] deals with Dual specificity protein kinase CLK3 (Homo sapiens, UniProt P49761). Put plainly: Inhibition of recombinant human GST-tagged CLK3 expressed in baculovirus expression system by lantha screen kinase binding assay. The gist of the method:
as §1

The target in data set [7] is Receptor-interacting serine/threonine-protein kinase 2 (Homo sapiens) (UniProt O43353). Put plainly: Inhibition of recombinant human His-tagged RIPK2 expressed in baculovirus expression system at 1 uM by lantha screen kinase binding assay relative to control. Put shortly:
as §1

The target of data set [8] is Proto-oncogene tyrosine-protein kinase ROS (Homo sapiens) (UniProt P08922). Put plainly: Inhibition of recombinant human GST-tagged ROS1 expressed in baculovirus expression system at 1 uM by lantha screen kinase binding assay relative to control. Put shortly:
as §1

Data set [9] concerns the target Cyclin-dependent kinase 5/CDK5 activator 1 (Homo sapiens) (UniProt Q00535+Q15078). Put plainly: Inhibition of full length recombinant human GST-tagged, His-tagged CDK5/p25 expressed in baculovirus expression system at 1 uM by lantha screen kinase binding assay.
The target in data set [10] is Dual specificity tyrosine-phosphorylation-regulated kinase 4 (Homo sapiens) (UniProt Q9NR20). Nature of the data set: Inhibition of full length recombinant human GST-tagged DYRK4 expressed in baculovirus expression system at 1 uM by lantha screen kinase binding assay relative to control.
In data set [11] the target is Casein kinase I isoform gamma-2 (Homo sapiens) (UniProt P78368). Nature of the data set: Inhibition of full length recombinant human His-tagged CSNK1G2 expressed in baculovirus expression system at 1 uM by lantha screen kinase binding assay relative to control.
Data set [12] addresses Casein kinase I isoform epsilon (Homo sapiens) (UniProt P49674). Nature of the data set: Inhibition of full length recombinant human His-tagged CSNK1E expressed in baculovirus expression system at 1 uM by lantha screen kinase binding assay relative to control.
The target of data set [13] is Calcium/calmodulin-dependent protein kinase type II subunit alpha (Homo sapiens) (UniProt Q9UQM7). Put plainly: Inhibition of full length recombinant human His-tagged CAMK2A expressed in baculovirus expression system at 1 uM by lantha screen kinase binding assay relative to control.
In data set [14] the target is cAMP-dependent protein kinase catalytic subunit alpha (Homo sapiens) (UniProt P17612). Nature of the data set: Inhibition of recombinant human His-tagged PRKACA expressed in Escherichia coli at 1 uM by lantha screen kinase binding assay relative to control. Put shortly:
as §1

In data set [15] the target is Dual specificity protein kinase CLK2 (Homo sapiens) (UniProt P49760). Put plainly: Inhibition of recombinant human GST-tagged CLK2 expressed in baculovirus expression system at 1 uM by lantha screen kinase binding assay relative to control. The gist of the method: as §1
In data set [16] the target is Myosin light chain kinase, smooth muscle (Homo sapiens) (UniProt Q15746). Nature of the data set: Inhibition of recombinant human GST-tagged MYLK expressed in baculovirus expression system at 1 uM by lantha screen kinase binding assay relative to control. Put shortly: as §1
The target of data set [17] is Casein kinase I isoform epsilon (Homo sapiens) (UniProt P49674). Put plainly: Inhibition of full length recombinant human His-tagged CSNK1E expressed in baculovirus expression system at 5 uM by lantha screen kinase binding assay relative to control.
In data set [18] the target is cAMP-dependent protein kinase catalytic subunit alpha (Homo sapiens) (UniProt P17612). Nature of the data set: Inhibition of recombinant human His-tagged PRKACA expressed in Escherichia coli at 5 uM by lantha screen kinase binding assay relative to control. The gist of the method: as §1
In data set [19] the target is Myosin light chain kinase 2, skeletal/cardiac muscle (Homo sapiens, UniProt Q9H1R3). Nature of the data set: Inhibition of full length recombinant human N-terminal GST-tagged skeletal MYLK2 expressed in baculovirus expression system at 5 uM by lantha screen kinase binding assay relative to control. Put shortly:
as §1

Data set [20] addresses Proto-oncogene tyrosine-protein kinase ROS (Homo sapiens) (UniProt P08922). Put plainly: Inhibition of recombinant human GST-tagged ROS1 expressed in baculovirus expression system at 5 uM by lantha screen kinase binding assay relative to control. The gist of the method: as §1
For data set [21], the target named is Serine/threonine-protein kinase 26 (Homo sapiens) (UniProt Q9P289). Nature of the data set: Inhibition of full length recombinant human GST-tagged MST4 expressed in baculovirus expression system at 5 uM by lantha screen kinase binding assay relative to control.
Data set [22] concerns the target Mitogen-activated protein kinase kinase kinase 9 (Homo sapiens) (UniProt P80192). Nature of the data set: Inhibition of recombinant human GST-tagged MAP3K9 expressed in baculovirus expression system at 5 uM by lantha screen kinase binding assay relative to control. The gist of the method:
as §1

The target in data set [23] is Homeodomain-interacting protein kinase 1 (Homo sapiens) (UniProt Q86Z02). Put plainly: Inhibition of recombinant human N-terminal GST-tagged HIPK1 expressed in baculovirus expression system at 5 uM by lantha screen kinase binding assay relative to control. The gist of the method: as §1
The target of data set [24] is Dual specificity tyrosine-phosphorylation-regulated kinase 4 (Homo sapiens) (UniProt Q9NR20). Nature of the data set: Inhibition of full length recombinant human GST-tagged DYRK4 expressed in baculovirus expression system at 5 uM by lantha screen kinase binding assay relative to control.
Data set [25] deals with BDNF/NT-3 growth factors receptor (Homo sapiens) (UniProt Q16620). Nature of the data set: Inhibition of recombinant human His-tagged NTRK2 expressed in baculovirus expression system at 5 uM by lantha screen kinase binding assay relative to control. The gist of the method:
as §1

In data set [26] the target is Casein kinase I isoform gamma-2 (Homo sapiens) (UniProt P78368). Nature of the data set: Inhibition of full length recombinant human His-tagged CSNK1G2 expressed in baculovirus expression system at 5 uM by lantha screen kinase binding assay relative to control. The gist of the method: as §1
In data set [27] the target is Calcium/calmodulin-dependent protein kinase type II subunit alpha (Homo sapiens) (UniProt Q9UQM7). Put plainly: Inhibition of full length recombinant human His-tagged CAMK2A expressed in baculovirus expression system at 5 uM by lantha screen kinase binding assay relative to control.
The target of data set [28] is Tyrosine-protein kinase ABL1 (Homo sapiens) (UniProt P00519). Put plainly: Inhibition of recombinant human His-tagged ABL1 expressed in baculovirus expression system at 5 uM by lantha screen kinase binding assay relative to control. Put shortly:
as §1

The target in data set [29] is Dual specificity tyrosine-phosphorylation-regulated kinase 3 (Homo sapiens) (UniProt O43781). Put plainly: Inhibition of full length recombinant human GST-tagged DYRK3 expressed in baculovirus expression system at 5 uM by lantha screen kinase binding assay relative to control.
The next data set deals with HEK293. Put plainly: Cytotoxicity against HEK293 cells up to 20 uM. To be noted: human. The class given is cell-based.
For data set [30], the target named is Serine/threonine-protein kinase 17A (Homo sapiens) (UniProt Q9UEE5). Put plainly: Inhibition of STK17A (unknown origin) at 5 uM relative to control.
In data set [31] the target is Serine/threonine-protein kinase pim-1 (Homo sapiens, UniProt P11309). Nature of the data set: Inhibition of PIM1 (unknown origin) at 5 uM relative to control.

Casein kinase I isoform epsilon (Homo sapiens), sequence (P49674 whole entry, looked up, canonical isoform): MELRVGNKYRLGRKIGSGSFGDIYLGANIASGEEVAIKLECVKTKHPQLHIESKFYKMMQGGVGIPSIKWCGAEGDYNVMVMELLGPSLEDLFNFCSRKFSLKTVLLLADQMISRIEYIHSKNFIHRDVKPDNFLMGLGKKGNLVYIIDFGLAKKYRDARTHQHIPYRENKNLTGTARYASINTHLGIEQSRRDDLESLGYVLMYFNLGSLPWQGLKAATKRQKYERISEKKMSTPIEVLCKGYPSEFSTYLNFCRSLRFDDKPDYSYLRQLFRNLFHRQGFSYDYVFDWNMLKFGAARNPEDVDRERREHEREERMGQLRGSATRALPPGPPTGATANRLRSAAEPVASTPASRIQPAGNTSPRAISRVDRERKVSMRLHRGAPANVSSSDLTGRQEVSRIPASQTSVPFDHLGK
Dual specificity tyrosine-phosphorylation-regulated kinase 4 (Homo sapiens), sequence (Q9NR20 whole entry, canonical isoform): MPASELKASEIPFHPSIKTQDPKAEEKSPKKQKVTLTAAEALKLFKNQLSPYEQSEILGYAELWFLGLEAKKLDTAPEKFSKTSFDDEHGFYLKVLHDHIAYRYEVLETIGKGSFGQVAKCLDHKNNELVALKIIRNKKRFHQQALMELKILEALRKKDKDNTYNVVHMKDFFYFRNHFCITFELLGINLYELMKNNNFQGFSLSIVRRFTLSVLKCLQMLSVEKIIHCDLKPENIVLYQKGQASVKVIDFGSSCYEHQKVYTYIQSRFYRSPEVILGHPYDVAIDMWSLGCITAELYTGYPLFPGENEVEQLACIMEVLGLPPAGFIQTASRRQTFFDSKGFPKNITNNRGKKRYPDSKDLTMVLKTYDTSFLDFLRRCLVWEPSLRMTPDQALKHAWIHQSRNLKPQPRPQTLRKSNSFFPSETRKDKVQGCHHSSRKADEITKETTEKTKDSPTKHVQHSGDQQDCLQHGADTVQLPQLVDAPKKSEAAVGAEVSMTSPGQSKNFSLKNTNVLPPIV
Calcium/calmodulin-dependent protein kinase type II subunit alpha (Homo sapiens), sequence (Q9UQM7 whole entry): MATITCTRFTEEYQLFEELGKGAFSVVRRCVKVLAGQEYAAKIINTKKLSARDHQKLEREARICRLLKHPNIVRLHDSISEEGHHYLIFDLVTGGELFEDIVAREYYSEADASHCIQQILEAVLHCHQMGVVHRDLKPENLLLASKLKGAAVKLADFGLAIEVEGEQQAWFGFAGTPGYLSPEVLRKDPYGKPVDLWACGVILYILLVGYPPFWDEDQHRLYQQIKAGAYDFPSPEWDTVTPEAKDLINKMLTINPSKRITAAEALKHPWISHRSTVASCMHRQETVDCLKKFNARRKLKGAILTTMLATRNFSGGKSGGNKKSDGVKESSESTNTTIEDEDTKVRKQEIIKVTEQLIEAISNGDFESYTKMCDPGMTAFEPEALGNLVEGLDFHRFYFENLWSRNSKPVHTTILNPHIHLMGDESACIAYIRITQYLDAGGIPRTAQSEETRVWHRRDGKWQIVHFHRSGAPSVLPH
Tyrosine-protein kinase ABL1 (Homo sapiens), sequence (P00519 whole entry): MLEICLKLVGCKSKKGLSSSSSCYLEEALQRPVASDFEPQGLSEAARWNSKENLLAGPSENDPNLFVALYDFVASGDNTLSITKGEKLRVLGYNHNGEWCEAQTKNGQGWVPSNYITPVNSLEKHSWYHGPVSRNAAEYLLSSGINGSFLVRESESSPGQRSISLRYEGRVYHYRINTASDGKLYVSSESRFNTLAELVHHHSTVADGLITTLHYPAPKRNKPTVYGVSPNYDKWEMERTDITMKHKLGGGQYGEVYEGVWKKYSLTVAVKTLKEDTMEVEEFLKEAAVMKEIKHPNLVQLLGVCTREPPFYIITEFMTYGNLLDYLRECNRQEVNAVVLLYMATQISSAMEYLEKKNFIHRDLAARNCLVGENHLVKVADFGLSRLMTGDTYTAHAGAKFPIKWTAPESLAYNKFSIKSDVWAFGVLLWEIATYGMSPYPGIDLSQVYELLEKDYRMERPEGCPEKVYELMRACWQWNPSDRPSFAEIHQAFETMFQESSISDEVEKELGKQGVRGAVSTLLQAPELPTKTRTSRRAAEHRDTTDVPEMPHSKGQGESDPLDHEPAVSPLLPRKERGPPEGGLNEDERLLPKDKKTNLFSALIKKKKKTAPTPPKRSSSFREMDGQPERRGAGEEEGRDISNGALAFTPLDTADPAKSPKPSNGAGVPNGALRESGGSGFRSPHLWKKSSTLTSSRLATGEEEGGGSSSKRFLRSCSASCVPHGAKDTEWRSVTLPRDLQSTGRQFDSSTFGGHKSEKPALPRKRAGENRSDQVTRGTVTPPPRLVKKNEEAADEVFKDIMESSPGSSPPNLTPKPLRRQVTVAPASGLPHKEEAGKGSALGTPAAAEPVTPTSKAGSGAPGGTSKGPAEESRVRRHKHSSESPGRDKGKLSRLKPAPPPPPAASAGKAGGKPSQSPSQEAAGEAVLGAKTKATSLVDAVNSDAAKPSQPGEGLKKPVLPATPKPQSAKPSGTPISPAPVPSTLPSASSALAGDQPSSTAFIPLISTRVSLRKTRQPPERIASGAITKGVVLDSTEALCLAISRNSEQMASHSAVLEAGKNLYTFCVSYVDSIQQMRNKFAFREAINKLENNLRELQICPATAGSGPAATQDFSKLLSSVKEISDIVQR
Proto-oncogene tyrosine-protein kinase ROS (Homo sapiens), sequence (P08922 whole entry): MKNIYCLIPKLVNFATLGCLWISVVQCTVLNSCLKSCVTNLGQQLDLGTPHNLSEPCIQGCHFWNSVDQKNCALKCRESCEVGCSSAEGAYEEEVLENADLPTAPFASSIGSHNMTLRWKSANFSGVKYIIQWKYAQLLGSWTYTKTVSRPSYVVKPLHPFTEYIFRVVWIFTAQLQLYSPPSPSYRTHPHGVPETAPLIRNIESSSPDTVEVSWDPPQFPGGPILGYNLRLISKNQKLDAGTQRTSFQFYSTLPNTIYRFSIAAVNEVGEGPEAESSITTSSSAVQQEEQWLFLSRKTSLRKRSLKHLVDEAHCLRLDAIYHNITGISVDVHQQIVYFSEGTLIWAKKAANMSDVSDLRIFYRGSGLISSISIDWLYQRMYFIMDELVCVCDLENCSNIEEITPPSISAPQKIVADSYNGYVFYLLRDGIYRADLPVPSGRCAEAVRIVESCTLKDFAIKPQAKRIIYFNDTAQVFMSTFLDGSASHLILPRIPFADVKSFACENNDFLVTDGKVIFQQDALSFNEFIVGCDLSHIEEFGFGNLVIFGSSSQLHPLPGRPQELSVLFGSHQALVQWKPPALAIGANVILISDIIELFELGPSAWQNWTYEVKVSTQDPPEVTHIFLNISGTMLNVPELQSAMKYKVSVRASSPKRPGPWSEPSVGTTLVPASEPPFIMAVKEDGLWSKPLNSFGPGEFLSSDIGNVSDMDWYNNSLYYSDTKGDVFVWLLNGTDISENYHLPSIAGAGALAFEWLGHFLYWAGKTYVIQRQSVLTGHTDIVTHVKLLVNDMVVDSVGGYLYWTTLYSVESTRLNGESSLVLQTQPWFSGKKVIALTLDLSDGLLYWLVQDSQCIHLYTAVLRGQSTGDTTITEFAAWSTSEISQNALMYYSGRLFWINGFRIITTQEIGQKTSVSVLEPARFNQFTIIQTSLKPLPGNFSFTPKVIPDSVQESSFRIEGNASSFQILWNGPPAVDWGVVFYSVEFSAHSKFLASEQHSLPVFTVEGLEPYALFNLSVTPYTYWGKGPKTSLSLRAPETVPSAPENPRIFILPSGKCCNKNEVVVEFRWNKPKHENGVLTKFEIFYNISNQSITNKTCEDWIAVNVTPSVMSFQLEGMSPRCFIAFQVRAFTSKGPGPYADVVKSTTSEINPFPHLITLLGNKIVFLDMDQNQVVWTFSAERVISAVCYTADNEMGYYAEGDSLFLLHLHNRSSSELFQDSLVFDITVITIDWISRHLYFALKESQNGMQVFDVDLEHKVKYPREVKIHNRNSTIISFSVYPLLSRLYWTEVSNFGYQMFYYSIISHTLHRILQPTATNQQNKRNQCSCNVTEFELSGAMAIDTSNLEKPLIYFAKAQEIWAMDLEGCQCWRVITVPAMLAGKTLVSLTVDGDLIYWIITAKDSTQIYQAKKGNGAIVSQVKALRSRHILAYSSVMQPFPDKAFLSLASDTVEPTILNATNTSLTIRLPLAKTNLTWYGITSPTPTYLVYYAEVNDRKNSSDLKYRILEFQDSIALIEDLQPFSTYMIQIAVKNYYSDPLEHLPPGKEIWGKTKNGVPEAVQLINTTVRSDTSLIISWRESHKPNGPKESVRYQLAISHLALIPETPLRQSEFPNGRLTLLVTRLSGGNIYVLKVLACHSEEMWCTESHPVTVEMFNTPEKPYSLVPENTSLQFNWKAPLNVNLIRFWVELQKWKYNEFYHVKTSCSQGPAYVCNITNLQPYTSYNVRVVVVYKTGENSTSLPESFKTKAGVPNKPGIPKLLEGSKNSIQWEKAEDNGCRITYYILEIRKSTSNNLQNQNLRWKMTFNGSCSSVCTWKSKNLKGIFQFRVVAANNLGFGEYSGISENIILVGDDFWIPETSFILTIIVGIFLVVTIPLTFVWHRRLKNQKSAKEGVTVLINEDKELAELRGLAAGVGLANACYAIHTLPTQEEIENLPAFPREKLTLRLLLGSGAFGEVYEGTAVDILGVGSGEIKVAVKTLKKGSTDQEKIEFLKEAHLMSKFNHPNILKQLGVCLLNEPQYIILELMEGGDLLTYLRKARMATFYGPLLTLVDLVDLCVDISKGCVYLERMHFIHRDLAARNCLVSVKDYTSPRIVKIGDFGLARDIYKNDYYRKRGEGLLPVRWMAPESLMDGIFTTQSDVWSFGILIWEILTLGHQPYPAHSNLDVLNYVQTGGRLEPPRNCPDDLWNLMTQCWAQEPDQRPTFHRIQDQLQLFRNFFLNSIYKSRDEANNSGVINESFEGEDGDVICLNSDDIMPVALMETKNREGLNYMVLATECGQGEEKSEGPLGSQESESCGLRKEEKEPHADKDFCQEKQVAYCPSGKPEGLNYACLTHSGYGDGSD

In general, inhibition refers to the drop in the measured response relative to a control, in per cent. Usually IC50 stands for the concentration that inhibits the measured activity by half. Take `O=C1NC(=S)S/C1=C\c1ccc2ncccc2c1`: the inhibition in data set [1] turned out to be 11%; in [2], 44%; in [3], 34%; in data set [4] it was 19%; in [5], 14%; in data set [7], 83%. In addition, the inhibition in data set [8] is 5%; in data set [10], 39%; in data set [11], 43%; in data set [12] it was 1%; in data set [13], 7%; in data set [15], 80%. In addition, the inhibition in [16] turned out to be 48%. Besides, the half-inhibitory concentration (IC50) in data set [6] worked out at 86.6 nM. Besides, the inhibition entry in [9] and in data set [14] was “inactive” each time.

`O=C1NC(=S)S/C1=C\c1ccc2ncsc2c1`: the inhibition entry in [17], in [18], in data set [19], in data set [20], in data set [21] and in [22] was “inactive” throughout. For the same compound, the inhibition entry in data set [23], in data set [24], in data set [25], in data set [26] and in data set [27] was “inactive” in each case. Besides, the inhibition in [28] is 6%; in data set [29], 7%.

Turning to `O=C1OCC/C1=C\c1ccc2ncsc2c1`, the Activity entry with HEK293 is reported as “Non-toxic”.

For `CC1C/C(=C\c2ccc3c(c2)CCO3)C(=O)O1` (configuration not stated), the inhibition in data set [30] came out at 28%; in data set [31], 19%.
